This note sets out measurements from ChEMBL document CHEMBL1152678, “Synthesis of bis-Schiff bases of isatins and their antiglycation activity” (Bioorg Med Chem, 2009).

SMILES strings stand for the structures.

One data set can be described thus: Antiglycation activity assessed as inhibition of BSA-derived advance glycated end product formation after 9 days by spectrophotometry.
Details: not given; call rule not given here
It counts as physicochemical. Put shortly: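 BSA (100 mg/ml) incubated with 14 mM methylglyoxal in 0.1 M phosphate buffer pH 7.4 containing NaN₃ (30 mM), aseptic, 37 °C for 9 days, with or without various concentrations of test compounds (DMSO stocks); triplicate samples. AGE-related fluorescence read; % inhibition = (1 − fluorescence of test/fluorescence of control) × 100.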
Turning to `COc1ccc(/C=N/N=C2\C(=O)Nc3ccc(Cl)cc32)cc1OC`, the IC50 result is “Not Active”.
On the same count and under the same terms, the entry for `O=C1Nc2ccc(Cl)cc2/C1=N/N=C/c1ccc(F)cc1` is “Not Active”; for `O=C1Nc2ccccc2/C1=N/N=C/c1ccc2ccccc2c1` it is “Not Active”; for `O=C1Nc2ccccc2/C1=N/N=C/c1ccc(Cl)c(Cl)c1` it is “Not Active”.
Regarding `CCOc1ccc(/C=N/N=C2\C(=O)Nc3ccccc32)cc1`, the IC50 entry is listed as “Not Active”.
In the case of `O=C1Nc2c(Cl)ccc(Cl)c2/C1=N/N=C/c1ccccc1F`, the IC50 entry is recorded as “Not Active”.
Consider `O=C1Nc2ccccc2/C1=N/N=C/c1ccc(F)cc1`, for which the IC50 result is recorded as “Not Active”.
The same measure, in the same setting: for `Cc1ccc(O)c(/C=N/N=C2\C(=O)Nc3ccccc32)c1` the value was “Not Active”; for `O=C1Nc2ccc(Cl)cc2/C1=N/N=C/c1ccccc1O`, “Not Active”.
Still for that read-out and setting: for `COc1cccc(/C=N/N=C2\C(=O)Nc3c(Cl)ccc(Cl)c32)c1O` the value was “Not Active”.

The same data set, now with this note: read-out: IC50.
Regarding `COc1ccc(/C=N/N=C2\C(=O)Nc3c(Cl)ccc(Cl)c32)cc1OC`, the IC50 is 366 µM.
On the same count and under the same terms, for `O=C1Nc2ccc(Cl)cc2/C1=N/N=C/c1ccc(O)c(O)c1` the value was 469 µM.
Still for that read-out and setting: the figure for `O=C1Nc2ccccc2/C1=N/N=C/c1cccc2ccccc12` is 380 µM.
Still for that read-out and setting: for `O=C1Nc2ccccc2/C1=N/N=C/c1ccccc1F` the value was 362 µM; for `CN(C)c1ccc(/C=N/N=C2\C(=O)Nc3ccccc32)cc1`, 406 µM; for `COc1cccc(/C=N/N=C2\C(=O)Nc3ccccc32)c1O`, 359 µM.
With `O=C1Nc2ccccc2/C1=N/N=C/c1ccccc1[N+](=O)[O-]`, the IC50 was 244 µM.
Same read-out and setting: for `O=C1Nc2ccccc2/C1=N/N=C/c1ccccc1O` the value was 444 µM; for `O=C1Nc2ccccc2/C1=N/N=C/c1cc(Cl)ccc1O`, 634 µM; for `CCOc1ccccc1/C=N/N=C1\C(=O)Nc2ccccc21`, 416 µM.
Still for that read-out and setting: for `O=C1Nc2ccccc2/C1=N/N=C/c1ccc([N+](=O)[O-])cc1` the value was 258 µM; for `O=C1Nc2ccccc2/C1=N/N=C/c1ccc(O)c(O)c1`, 291 µM.
Still for that read-out and setting: the figure for `O=C1Nc2ccccc2/C1=N/N=C/c1ccc(O)cc1` is 313 µM; for `O=C1Nc2ccccc2/C1=N/N=C/c1cccc(O)c1` it is 634 µM; for `COc1ccccc1/C=N/N=C1\C(=O)Nc2ccccc21` it is 458 µM.
Consider `O=C1Nc2ccccc2/C1=N/N=C/c1cccc(Cl)c1`, for which the IC50 was 312 µM.
On the same count and under the same terms, the figure for `O=C1Nc2c(Cl)ccc(Cl)c2/C1=N/N=C/c1ccc2ccccc2c1` is 416 µM.
Still for that read-out and setting: the figure for `C[C@@H]1O[C@@H](OC[C@H]2O[C@@H](Oc3c(-c4ccc(O)c(O)c4)oc4cc(O)cc(O)c4c3=O)[C@H](O)[C@@H](O)[C@@H]2O)[C@H](O)[C@H](O)[C@H]1O` [RUTIN] is 294 µM.

The IC50 is the concentration that gives 50% inhibition.
